NALP1 inh: NALP1 inhibition. 280,000 tested, 0.61% active. AID 2071. inhibition, % at 10 µM. S. cerevisiae NALP1/ASC/caspase-1 growth, X-gal OD620, 72 h; in the data active means inhibition mostly above about 24%, no sharp cut-off; inactive means mostly below about 32%
NLRP3 yeast inh: NALP3 inhibition in yeast; Yeast reconstituted NLRP3/ASC/caspase-1, beta-gal luminescence, 24 h; inhibition, % at 10 µM; 330,000 tested, 0.39% active; AID 2825;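 active means inhibition of 50% or more; inactive means inhibition below 50%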;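 further: plate controls were induced DMSO wells for no effect and uninduced yeast grown without galactose for full effect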
Arr AP2 block: human beta-arrestin and AP2 interaction inhibition | inhibition, % at 10 µM | AID 504490 | FITC-arrestin peptide / GST-AP2 beads, flow cytometry; AP2 beta2 appendage carries R879A mutation | 340,000 tested, 0.31% active;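 active means inhibition above a set limit, near 3 SD of compounds lacking own fluorescence, cut at about 54% in these data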;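 further: plate controls were DMSO wells for no effect and 5 µM unlabelled arrestin peptide for full effect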
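Measured by: flow cytometry, FL1 (488/535 nm); Material: AP2 appendage R879A on GSH beads; Evaluation: percent response; Timing: pre-incubation 12 min, peptide binding 1 h, room temperature; Also added: 50 nM FITC-arrestin peptide; Medium: PBS with 0.05% Tween 20 and 0.1% BSA.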
DSG3 Ab inh: human desmoglein-3 autoantibody binding inhibition; DSG3-coupled beads, scFv-anti-DSG3-GFP binding, flow cytometry; active compounds read low; binding (percent of control), % at 10 µM; AID 588358; 310,000 tested, 0.48% active;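 active means binding more than 3 SD below its plate's average and above zero; inconclusive means below that plate limit but binding exactly zero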;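 further: hits lower antibody fragment binding to DSG3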
Target sequence (P32926 whole entry, looked up, the tested form may be a part): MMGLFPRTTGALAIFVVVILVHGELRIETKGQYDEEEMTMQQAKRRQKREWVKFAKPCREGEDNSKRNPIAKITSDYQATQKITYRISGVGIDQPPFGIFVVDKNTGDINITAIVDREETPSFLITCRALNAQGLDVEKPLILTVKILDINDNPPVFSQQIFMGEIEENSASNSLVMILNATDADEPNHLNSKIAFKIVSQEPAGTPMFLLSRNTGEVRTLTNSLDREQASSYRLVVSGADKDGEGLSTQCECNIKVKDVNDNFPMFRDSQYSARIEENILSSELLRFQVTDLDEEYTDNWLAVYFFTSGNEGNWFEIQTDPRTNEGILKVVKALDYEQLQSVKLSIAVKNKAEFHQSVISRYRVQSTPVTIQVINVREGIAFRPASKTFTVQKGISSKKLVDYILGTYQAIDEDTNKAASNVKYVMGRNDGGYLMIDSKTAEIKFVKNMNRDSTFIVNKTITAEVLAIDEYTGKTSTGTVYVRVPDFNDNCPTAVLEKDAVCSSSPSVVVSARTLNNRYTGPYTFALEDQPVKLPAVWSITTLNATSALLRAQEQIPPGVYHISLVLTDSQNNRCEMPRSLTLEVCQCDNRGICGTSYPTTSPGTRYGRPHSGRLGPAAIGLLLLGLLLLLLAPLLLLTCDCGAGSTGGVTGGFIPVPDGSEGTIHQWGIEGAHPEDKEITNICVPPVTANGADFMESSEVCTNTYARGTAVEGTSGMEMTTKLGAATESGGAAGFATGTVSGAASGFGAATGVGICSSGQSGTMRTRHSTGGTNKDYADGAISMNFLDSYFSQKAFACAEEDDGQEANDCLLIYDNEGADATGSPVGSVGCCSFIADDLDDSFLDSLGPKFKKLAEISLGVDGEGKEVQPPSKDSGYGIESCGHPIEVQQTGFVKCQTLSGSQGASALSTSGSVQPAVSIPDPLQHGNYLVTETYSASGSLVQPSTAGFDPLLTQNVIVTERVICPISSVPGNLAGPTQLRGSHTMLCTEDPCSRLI
ALR inh: inhibitors of human sulfhydryl oxidase ALR; P55789; 290,000 tested, 3.8% active; purified ALR, DTT oxidation, H2O2 HRP-luminol luminescence; inhibition, % (concentration not given with the values); AID 485317;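 active means mean replicate inhibition above about 79%, with every replicate also reaching it, limit read from the data; inconclusive means only one of the two criteria met; inactive means mean below limit and not every replicate reaching it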
PolyA inh: blocks polyadenylation in yeast reporter cells. AID 1875. activity score, % at 12 µM. S. cerevisiae SKY197-pL101 polyadenylation reporter, beta-gal luminescence; efflux-impaired pdr1/pdr3 knockout yeast; score 100 = 6 SD above DMSO. 300,000 tested, 0.02% active;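 active means lowest replicate activity score at least 50, where 100 means six control SD above control mean; inconclusive means lowest score under 50 but half or more replicates reach 50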;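 further: yeast exposed to compound for 9 h at 30 °C; higher score means more reporter readthrough which indicates perturbed polyadenylation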
* hit, by the source's call; ? = inconclusive; . = no result shown. In the library only some 4.6% were active in any assay of this set; here they are far more common.

SMILES	NALP1 inh	NLRP3 yeast inh	Arr AP2 block	DSG3 Ab inh	ALR inh	PolyA inh
Cc1c(C(=O)N/N=C/c2ccccn2)nnn1-c1nonc1N	14	7	0	118	-2	6
CC(=O)O[C@H]1C[C@@]2(C)[C@@H](C[C@@H](O)[C@H]3[C@@]4(C)CC[C@@H](O)[C@@H](C)[C@@H]4CC[C@@]32C)/C1=C(\CCC=C(C)C)C(=O)O	.	6	-1	98	9	20
O=C(NC1CCCc2c1cnn2-c1ccccc1F)c1ccncc1 (configuration not stated)	.	.	.	101	.	.
Cc1ccc2nc(NC(=O)CSc3nc4c(c(=O)n3C)SC(C)C4)sc2c1 (configuration not stated)	1	0	26	103	99*	?
CC(C)=C1SC(N2CCN(c3ccc(C)cc3)CC2)=NC1=O	-8	18	9	104	94*	8
CN1/C(=C/c2cccc[n+]2CCO)Sc2ccccc21	28	10	-21	89	7	-14
COc1ccc(-c2[nH]c(-c3ccc(Cl)cc3)nc2SCC(=O)Nc2nccs2)cc1	21	8	-1	73*	94*	-5
COc1cc(/C=C(/C(=O)c2cccs2)c2nc3ccccc3[nH]2)cc(OC)c1O	-2	8	15	94	100*	-8
c1ccc(Nc2nc(-c3cccs3)cs2)nc1	-68	7	3	109	37	-28
COC1=C/C(=C/c2c(N)n3nc(CC(=O)N4CCCC4)sc3nc2=O)C=CC1=O	-23	-27	12	?	84*	4
COc1ccc(NC(=O)COC(=O)CCOc2ccccc2C)cc1Cl	.	21	-9	99	98*	-17
COc1ccccc1OCC(=O)NCCSCc1ccccc1Cl	51*	13	5	100	-22	-32
COc1ccc(N2CCN(C(=O)c3ccc(SC)cc3OC)CC2)cc1	-10	-1	1	105	85*	-3
Cc1ccc2[nH]c(C(=O)NN=C3CCCCC3)c(-c3ccccc3)c2c1	-8	-5	9	115	.	-26
Cc1ccc(-c2nc(-c3cccnc3)sc2CC(=O)O)cc1	-8	13	-17	101	99*	6
CCCn1cc(SCC(=O)Nc2cc(C)on2)c2ccccc21	-6	29	1	99	8	-23
CCCn1c(SCC(=O)Nc2nnc(CC)s2)nnc1-c1ccncc1	30*	7	6	104	-3	11
CC/C(=N\NC(=O)CCC(=O)NCc1ccccc1)c1ccc(O)cc1	-12	8	1	134	99*	18
CC(=O)C[C@H](O)CC(=O)[C@@H]1OC(=O)CCCCCCc2ccccc21	.	23	0	97	-2	.
COC(=O)c1ccc(CSc2ncnc3ccccc23)o1	-34	43	0	105	-1	-8
O=C(CSc1nc2ccccc2o1)Nc1ccc(N2CCOCC2)cc1	28*	16	3	107	24	-2
Cc1cccc(-c2nnc(SC(C)C(=O)N3CCOCC3)o2)c1 (configuration not stated)	16	22	-11	.	-1	30
COC(=O)[C@H](Cc1ccccc1)NC(=O)N1CCCCCC1	0	10	-1	102	-4	13
COc1ccc(/C=C/C(=O)NC(=S)Nc2cc3oc4ccccc4c3cc2OC)cc1	29	12	6	90	-4	3
COc1ccc(-c2noc(CN(C)C(=O)CCCN3C(=O)[C@H]4CC=CC[C@H]4C3=O)n2)cc1	.	.	.	98	.	.
SMILES	NALP1 inh	NLRP3 yeast inh	Arr AP2 block	DSG3 Ab inh	ALR inh	PolyA inh
CCCCNC(=O)NC1(C(F)(F)F)Oc2ccccc2O1	37*	5	-9	98	-6	-21
COc1cccc(CN(CCC(C)C)S(=O)(=O)c2cc(Br)ccc2Br)c1	.	.	2	105	.	.
Cc1cc2oc(=O)cc(-c3ccccc3)c2c(C)c1-c1ccc(F)c(Cl)c1	.	.	-1	74*	.	.
Cc1ccc(NC2CCCN(C(=O)c3cccs3)C2)cc1C (configuration not stated)	8	12	6	108	99*	13
O=C(/C=C/c1ccc(F)cc1)N1CCc2ccccc2C1	.	36	6	.	.	.
COc1ccc(NC(=O)c2ccccc2NC(=O)c2ccco2)c(OC)c1	12	2	-1	101	0	-6
O=C(CSc1nc(=O)n(CCCN2CCOCC2)c2c1CCC2)Nc1ccc(F)cc1	.	14	-6	98	98*	-6
Cc1ccccc1-c1nn(-c2ccc(F)cc2F)cc1CNCCCO	20*	13	38	95	-3	-3
C[C@H](CO)N1C[C@H](C)[C@@H](CN(C)Cc2ccc(Oc3ccccc3)cc2)Oc2cc(Br)ccc2S1(=O)=O	.	.	.	109	.	.
COc1ccc(CNC(=O)Cn2cc(C)c(=O)[nH]c2=O)cc1	.	.	-8	102	.	.
COc1ccc(-c2nc(=S)[nH][nH]2)cc1	-30	15	4	110	99*	-6
O=C(O)c1ccc(-n2c(/C=C/c3ccccc3)nc3ccccc3c2=O)cc1	22	1	-11	?	99*	-27
COc1ccccc1S(=O)(=O)Cc1ccc(C(=O)N2CCN(c3ccccn3)CC2)o1	22	16	1	106	-17	.
COc1ccc(CCNC(=O)/C=C/c2ccco2)cc1OC	-8	1	9	96	3	1
COc1ccccc1C1=NOC(COc2ccc3c(C)cc(=O)oc3c2)C1 (configuration not stated)	40*	18	15	103	-4	-10
CCOC(=O)C1(CC2CCCCO2)CCN(S(=O)(=O)c2c(C)nn(C)c2C)CC1 (configuration not stated)	2	3	-4	108	-3	3
COc1cc(/C=N/NC(=O)c2nnn(-c3nonc3N)c2-c2cccs2)ccc1O	-13	-18	24	94	89*	7
O=C(CCN1C(=O)/C(=C/c2cccs2)SC1=S)Nc1ccc(C(=O)O)c(O)c1	18	8	-8	80	79*	-9
Cc1cc(=O)[nH]c(SCc2cccc3ccccc23)n1	12	9	29	92	98*	-8
Cc1cc(C)nc(NC(=O)Nc2ccc3c(c2)OCO3)c1	18	17	3	81	-9	-9
CCOC(=O)c1sc(NC(=O)CSC(=S)N2CCOCC2)nc1C	8	9	-10	110	18	-5
Cc1ccc(C(=O)NC(=S)NCC(=O)c2ccccc2)cc1	27	3	5	-20*	-1	-2
COc1ccc(-c2nc(CSCC(=O)NC3CCCc4ccccc43)c(C)o2)cc1 (configuration not stated)	3	7	-10	100	?	10
Cc1ccc(CCNS(=O)(=O)c2c(C)nc3sccn3c2=O)cc1	4	12	19	112	-7	-18
O=C(NCc1ccc2c(c1)OCO2)c1cc(-c2ccccc2Cl)on1	-3	10	-4	71	-7	13
CC1CC(C)CN(S(=O)(=O)c2ccc3oc(=O)ccc3c2)C1 (configuration not stated)	8	-3	15	107	-2	4
CN1/C(=C\C=O)C(C)(C)c2ccccc21	12	-7	-18	91	-4	-11
